Measurements from ChEMBL document CHEMBL4049434, “Radiolabeled Dibenzodiazepinone-Type Antagonists Give Evidence of Dualsteric Binding at the M2 Muscarinic Acetylcholine Receptor” (J Med Chem, 2017).

Key:
[1] = target: T1, Muscarinic acetylcholine receptor M2 (Homo sapiens, UniProt P08172); experiment: Binding affinity to human muscarinic acetylcholine receptor M2 expressed in live adherent CHOK9 cells after 2 hrs by liquid scintillation counting assay; type: cell-based
T1 sequence (P08172 whole entry): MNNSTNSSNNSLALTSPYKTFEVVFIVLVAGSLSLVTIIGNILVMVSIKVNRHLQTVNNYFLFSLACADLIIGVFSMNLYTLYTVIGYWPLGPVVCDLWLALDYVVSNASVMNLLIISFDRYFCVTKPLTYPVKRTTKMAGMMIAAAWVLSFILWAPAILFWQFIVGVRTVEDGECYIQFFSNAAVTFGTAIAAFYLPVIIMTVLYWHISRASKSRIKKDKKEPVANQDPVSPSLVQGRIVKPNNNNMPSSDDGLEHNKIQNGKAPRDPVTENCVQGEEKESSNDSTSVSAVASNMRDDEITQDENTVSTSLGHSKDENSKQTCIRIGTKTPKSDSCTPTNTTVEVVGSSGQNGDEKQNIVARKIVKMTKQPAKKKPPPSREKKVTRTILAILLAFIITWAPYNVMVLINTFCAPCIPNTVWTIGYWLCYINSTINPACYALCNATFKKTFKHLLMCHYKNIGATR
Summary of the method: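 Live adherent CHO-hM2 cells in L15 medium with 1% BSA, 23 ± 1 °C, 2 h incubation. Competition at 2 nM radioligand; additional 4, 8, 15 and 30 nM in W84 experiments. […] Saturation data fitted one-site; competition by four-parameter logistic fits; at least three experiments in triplicate.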

[2] = target: T1, Muscarinic acetylcholine receptor M2; experiment: Displacement of [3H]NMS from human muscarinic acetylcholine receptor M2 expressed in CHOK9 cells after 3 hrs by liquid scintillation counting assay; type: cell-based; details: read-out: Ki
[3] = target: T1, Muscarinic acetylcholine receptor M2; experiment: Binding affinity to human muscarinic acetylcholine receptor M2 expressed in CHOK9 cell homogenate assessed as saturation binding after 2 hrs by liquid scintillation counting assay
[4] = target: T1, Muscarinic acetylcholine receptor M2; experiment: Binding affinity to human muscarinic acetylcholine receptor M2 expressed in CHOK9 cell homogenate after 2 hrs by liquid scintillation counting assay; details: read-out: Kd(app)
Summary of the method: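 CHO-hM2 cell homogenates (25–30 μg protein/well) in L15 medium with 1% BSA, 23 ± 1 °C, 2 h with tritiated dimeric radioligand. Competition used 0.5 nM radioligand; additional 0.4, 1, 2 and 4 nM in W84 experiments. […] Four-parameter logistic fits; at least three experiments in triplicate.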

Kd [1]: 8.4 nM | Ki [2]: 0.71 nM | Kd [3]: 4.6 nM | Kd [4]: 3 to 4.6 nM
Structure (SMILES): O=C(O)C(F)(F)F.O=C(O)C(F)(F)F.O=C(O)C(F)(F)F.O=C(O)C(F)(F)F.[3H]CC([3H])C(=O)NC1CN(CCCCC2CCN(CC(=O)N3c4ccccc4NC(=O)c4ccccc43)CC2)CCN(CCCCC2CCN(CC(=O)N3c4ccccc4NC(=O)c4ccccc43)CC2)C1 (centres undefined)
